ChEMBL document CHEMBL3616379, “From carbohydrates to drug-like fragments: Rational development of novel α-amylase inhibitors” (Bioorg Med Chem, 2015)
pIC50, pKi: −log10 of the molar value. The source made the active and inactive calls. No cut-off for these calls is given here.

Target: T1, Alpha-amylase 1A (Homo sapiens, UniProt P0DUB6)
T1 sequence (P0DUB6 whole entry): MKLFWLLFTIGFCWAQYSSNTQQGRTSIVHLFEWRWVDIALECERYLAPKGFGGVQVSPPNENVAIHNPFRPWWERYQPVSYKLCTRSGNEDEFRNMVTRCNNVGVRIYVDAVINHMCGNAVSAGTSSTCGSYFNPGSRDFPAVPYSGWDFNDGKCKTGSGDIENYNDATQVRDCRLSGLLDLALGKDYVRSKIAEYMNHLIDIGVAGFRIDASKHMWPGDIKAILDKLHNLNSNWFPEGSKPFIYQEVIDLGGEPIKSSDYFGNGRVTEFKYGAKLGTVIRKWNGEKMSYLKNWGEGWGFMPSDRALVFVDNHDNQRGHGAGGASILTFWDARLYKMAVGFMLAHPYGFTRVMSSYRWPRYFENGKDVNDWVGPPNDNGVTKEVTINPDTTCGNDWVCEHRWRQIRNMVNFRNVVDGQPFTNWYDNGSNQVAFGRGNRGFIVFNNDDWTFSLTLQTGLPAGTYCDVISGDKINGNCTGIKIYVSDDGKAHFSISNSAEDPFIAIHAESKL
Assay: Inhibition of human salivary alpha-amylase using GalG2CNP as substrate by UV-Vis spectrophotometric analysis
Conditions: not given

| IC50 | Structure (SMILES) |
| --- | --- |
| ND(Insoluble) | Cc1cc(C=O)c(O)c(/C=N/N=C(/N/N=C/c2cc(C)cc(C=O)c2O)SCc2ccccc2)c1 |

Same assay, conditions: read-out: IC50

| Structure (SMILES) | pIC50 |
| --- | --- |
| Oc1ccc(Nc2nc(-c3ccccc3)cs2)cc1 | 2.89 |
| CC(=O)N1CCN(C2=NC(=O)/C(=C\c3ccccc3O)S2)CC1 | 3.15 |
| Nc1ccc(Nc2nc(-c3ccc(Cl)cc3Cl)cs2)cc1 | 3.57 |
| CC(O)CNCCNCc1ccc(-c2ccccc2F)o1 (stereo not drawn) | 3.00 |
| Oc1ccc(Nc2nc(-c3ccc(Cl)cc3)cs2)cc1 | 2.98 |

Results, then the molecule that gave them:

| pIC50 | Structure (SMILES) |
| --- | --- |
| 3.70 | Cc1ccc(O)c(Cc2cc(C)cc(Cc3cc(C)ccc3O)c2O)c1 |
| 3.17 | O=C(O)c1ccc(Nc2nc(-c3ccc(O)cc3O)cs2)cc1 |
| 3.07 | C/C(=N\NC(=O)CCC(=O)Nc1ccccc1C)c1ccc(O)cc1O |
| 3.59 | COc1cc(Br)cc(/C=C2/SC(Nc3cccc(C(=O)O)c3)=NC2=O)c1O |
| 3.13 | Cc1ccc(-c2csc(Nc3ccc(O)cc3)n2)cc1 |
| 2.40 | CCc1cc(-c2n[nH]c(C(=O)O)c2-c2ccc3c(c2)OCO3)c(O)cc1O |
| 3.48 | COc1cccc(NC(=N)Nc2nc(O)cc(CSc3ccccn3)n2)c1 |
| 3.52 | COc1cccc(C2NC(c3cccc(OC)c3O)C([N+](=O)[O-])C(C)(C)C2[N+](=O)[O-])c1O (stereo not drawn) |
| 4.21 | O=C(O)c1cccc(N2C(=O)/C(=C/c3ccccc3O)SC2=S)c1 |
| 3.31 | Oc1ccc(Nc2nc(-c3ccc(O)cc3)cs2)cc1 |
| 2.40 | Cc1[nH]nc(-c2ccc(O)cc2O)c1Oc1ccc(C(=O)O)cc1 |
| 4.30 | O=C1S/C(=C\c2cc(Cl)ccc2O)C(=O)N1Cc1cccc([N+](=O)[O-])c1 |
| 3.19 | O=C(O)c1ccc(Nc2nc(-c3ccc(O)cc3O)cs2)cc1O |
| 3.86 | Oc1ccc(Nc2nc(-c3ccc(O)cc3O)cs2)cc1 |
| 4.40 | COc1ccc(Nc2nc(-c3ccccc3O)cs2)cc1 |

Target: T2, Alpha-amylase 1A (Homo sapiens) (UniProt P0DUB6)
T2 sequence (whole entry): T1 sequence (P0DUB6 whole entry)
Assay: Competitive inhibition of human salivary alpha-amylase using GalG2CNP as substrate by Lineweaver-Burk plot analysis
Conditions: not given
Procedure, shortened: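 Inhibition mode assigned from Lineweaver-Burk plots. Human salivary α-amylase (2 nM) started reactions containing GalG2CNP (0.75–4 mM) and inhibitor in DMSO, in 50 mM MES pH 6.0 with 5 mM Ca(OAc)2, 51.5 mM NaCl, 152 mM NaN3 at 37°C. Rates from continuous 400 nm absorbance of released CNP.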

| Inhibition mode | Structure (SMILES) |
| --- | --- |
| Active | Cc1ccc(O)c(Cc2cc(C)cc(Cc3cc(C)ccc3O)c2O)c1 |
| Active | O=C1S/C(=C\c2cc(Cl)ccc2O)C(=O)N1Cc1cccc([N+](=O)[O-])c1 |
| Active | Oc1ccc(Nc2nc(-c3ccc(O)cc3O)cs2)cc1 |

Target: T2, Alpha-amylase 1A (Homo sapiens)
Assay: Potency index, ratio of BAS 04880564 IC50 to compound IC50 for human salivary alpha-amylase
Conditions: not given

| Ratio IC50 | Structure (SMILES) |
| --- | --- |
| 0.53 | COc1cc(Br)cc(/C=C2/SC(Nc3cccc(C(=O)O)c3)=NC2=O)c1O |
| 2.22 | O=C(O)c1cccc(N2C(=O)/C(=C/c3ccccc3O)SC2=S)c1 |
| 0.51 | Nc1ccc(Nc2nc(-c3ccc(Cl)cc3Cl)cs2)cc1 |
| 2.76 | O=C1S/C(=C\c2cc(Cl)ccc2O)C(=O)N1Cc1cccc([N+](=O)[O-])c1 |
| 3.45 | COc1ccc(Nc2nc(-c3ccccc3O)cs2)cc1 |

Target: T3, Pancreatic alpha-amylase (Homo sapiens, UniProt P04746)
T3 sequence (P04746 whole entry): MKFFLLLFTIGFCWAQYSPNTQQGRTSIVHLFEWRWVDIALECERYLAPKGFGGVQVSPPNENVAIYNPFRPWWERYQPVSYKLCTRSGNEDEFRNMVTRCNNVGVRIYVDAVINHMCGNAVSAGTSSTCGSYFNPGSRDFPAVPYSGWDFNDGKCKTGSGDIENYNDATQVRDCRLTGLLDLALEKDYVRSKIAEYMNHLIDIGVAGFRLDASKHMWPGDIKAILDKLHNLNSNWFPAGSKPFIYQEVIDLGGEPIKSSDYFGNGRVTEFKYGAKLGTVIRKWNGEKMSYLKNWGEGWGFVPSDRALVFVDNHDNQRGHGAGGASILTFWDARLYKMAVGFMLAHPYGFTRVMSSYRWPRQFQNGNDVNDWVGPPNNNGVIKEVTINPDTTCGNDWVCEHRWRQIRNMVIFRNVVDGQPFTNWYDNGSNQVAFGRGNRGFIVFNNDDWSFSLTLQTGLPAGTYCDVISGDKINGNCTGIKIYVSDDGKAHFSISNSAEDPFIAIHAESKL
Assay: Inhibition of human pancreatic alpha-amylase expressed in Pichia pastoris using amylase as substrate preincubated with substrate for 10 mins followed by protein addition measured every 5 mins by Dixon plot analysis
Conditions: not given

| pKi | Structure (SMILES) |
| --- | --- |
| 7.38 | C[C@H]1O[C@H](O[C@H]2[C@H](O)[C@@H](O)[C@@H](O[C@H]3[C@H](O)[C@@H](O)[C@@H](O[C@H]4[C@H](O)[C@@H](O)[C@@H](O[C@H]5[C@H](O)[C@@H](O)[C@@H](O)O[C@@H]5CO)O[C@@H]4CO)O[C@@H]3CO)O[C@@H]2CO)[C@H](O)[C@@H](O)[C@@H]1N[C@H]1C=C(CO)[C@@H](O[C@H]2O[C@H](CO)[C@@H](O[C@H]3O[C@H](C)[C@@H](N[C@H]4C=C(CO)[C@@H](O[C@H]5O[C@H](CO)[C@@H](O[C@H]6O[C@H](C)[C@@H](N[C@H]7C=C(CO)[C@@H](O[C@H]8O[C@H](CO)[C@@H](O[C@H]9O[C@H](C)[C@@H](N[C@H]%10C=C(CO)[C@@H](O)[C@H](O)[C@H]%10O)[C@H](O)[C@H]9O)[C@H](O)[C@H]8O)[C@H](O)[C@H]7O)[C@H](O)[C@H]6O)[C@H](O)[C@H]5O)[C@H](O)[C@H]4O)[C@H](O)[C@H]3O)[C@H](O)[C@H]2O)[C@H](O)[C@H]1O |
| 5.90 | CC1OC(OC2C(CO)OC(OC3C(CO)OC(O)C(O)C3O)C(O)C2O)C(O)C(O)C1NC1C=C(CO)C(OC2OC(CO)C(OC3OC(CO)C(O)C(O)C3O)C(O)C2O)C(O)C1O (stereo not drawn) |
| 7.84 | C[C@H]1O[C@H](O[C@H]2[C@H](O)[C@@H](O)[C@@H](O[C@H]3[C@H](O)[C@@H](O)[C@@H](O[C@H]4[C@H](O)[C@@H](O)[C@@H](O[C@H]5[C@H](O)[C@@H](O)[C@@H](O)O[C@@H]5CO)O[C@@H]4CO)O[C@@H]3CO)O[C@@H]2CO)[C@H](O)[C@@H](O)[C@@H]1N[C@H]1C=C(CO)[C@@H](O[C@H]2O[C@H](CO)[C@@H](O[C@H]3O[C@H](C)[C@@H](N[C@H]4C=C(CO)[C@@H](O[C@H]5O[C@H](CO)[C@@H](O[C@H]6O[C@H](C)[C@@H](N[C@H]7C=C(CO)[C@@H](O)[C@H](O)[C@H]7O)[C@H](O)[C@H]6O)[C@H](O)[C@H]5O)[C@H](O)[C@H]4O)[C@H](O)[C@H]3O)[C@H](O)[C@H]2O)[C@H](O)[C@H]1O |

Target: Alpha amylase (Homo sapiens) (UniProt P0DUB6)
Assay: (§1) Inhibition of alpha-amylase (unknown origin) relative to control
Set-up: concentration or dose not given beside the values
Conditions: concentration not given here

| Structure (SMILES) | inhibition [%] |
| --- | --- |
| OC[C@H]1O[C@@H](Oc2ccc(O)cc2)[C@H](O)[C@@H](O)[C@@H]1O | 30 |
| C[C@@H]1O[C@@H](Oc2c(-c3ccc(O)c(O)c3)oc3cc(O)cc(O)c3c2=O)[C@H](O)[C@H](O)[C@H]1O | 37.6 |
| C[C@@H]1O[C@@H](OC[C@H]2O[C@@H](Oc3c(-c4ccc(O)c(O)c4)oc4cc(O)cc(O)c4c3=O)[C@H](O)[C@@H](O)[C@@H]2O)[C@H](O)[C@H](O)[C@H]1O | 20.1 |
| C[C@@H]1O[C@@H](O[C@H]2[C@H](Oc3cc(O)c4c(c3)O[C@H](c3ccc(O)cc3)CC4=O)O[C@H](CO)[C@@H](O)[C@@H]2O)[C@H](O)[C@H](O)[C@H]1O | 0 |

Other lines, results leading:

| inhibition [%] | Structure (SMILES) |
| --- | --- |
| 12.4 | O=c1cc(-c2ccc(O)cc2)oc2cc(O)cc(O)c12 |
| 12.2 | O=c1c(O[C@@H]2O[C@H](CO)[C@@H](O)[C@H](O)[C@H]2O)c(-c2ccc(O)c(O)c2)oc2cc(O)cc(O)c12 |
| 5 | O=c1cc(-c2ccccc2)oc2cc(O)cc(O)c12 |
| 12 | Oc1cc(O)c2cc(O)c(-c3ccc(O)c(O)c3)[o+]c2c1 |
| 17.4 | O=c1ccc2cc(O)c(O)cc2o1 |
| 16 | Oc1cc(O)c2c(c1)O[C@@H](c1ccc(O)c(O)c1)[C@H](O)C2 |

Target: T4, Alpha amylase (Homo sapiens, UniProt P0DUB6)
T4 sequence (P0DUB6 whole entry): T1 sequence (P0DUB6 whole entry)
Assay: as §1
Conditions: not given

| Structure (SMILES) | IC50 [µM] |
| --- | --- |
| COc1ccc(CCC(=O)O)cc1OC | > 12000 |
| O=C(O)/C=C/c1ccc(O)c(O)c1 [CAFFEIC ACID] | 4800 |
| O=C(O)c1ccc(O)c(O)c1 [PROTOCATECHUIC ACID] | > 10000 |
| O=C1C[C@@H](c2ccc(O)cc2)Oc2cc(O)cc(O)c21 [NARINGENIN] | 1800 |
| O=C(O)[C@]1(O)C[C@@H](O)[C@@H](O)[C@H](O)C1 [QUINIC ACID] | 13000 |
| O=C(O)c1cccc(O)c1O [2,3-DIHYDROXYBENZOIC ACID] | > 7000 |
| O=C(/C=C/c1ccc(O)c(O)c1)O[C@@H]1C[C@](O)(C(=O)O)C[C@@H](OC(=O)/C=C/c2ccc(O)c(O)c2)[C@H]1O | 390 |
| COc1cc2ccc(=O)oc2cc1O [SCOPOLETIN] | 1300 |
| O=C(/C=C/c1ccc(O)c(O)c1)O[C@@H]1C[C@@](OC(=O)/C=C/c2ccc(O)c(O)c2)(C(=O)O)C[C@@H](O)[C@@H]1O [CYNARIN] | > 2000 |
| COc1cc(/C=C/C(=O)O)ccc1O [FERULATE] | > 5000 |
| O=c1ccc2cc(O[C@@H]3O[C@H](CO)[C@@H](O)[C@H](O)[C@H]3O)c(O)cc2o1 [ESCULIN] | 1670 |
| COc1cc(/C=C/C(=O)O)cc(OC)c1O [SINAPINATE] | > 6500 |

Continued, values first:

| IC50 [µM] | Structure (SMILES) |
| --- | --- |
| 3500 | Oc1cc(O)c2c(c1)O[C@H](c1ccc(O)c(O)c1)[C@H](O)C2 [(-)-EPICATECHIN] |
| > 14000 | O=C(O)CCc1ccc(O)c(O)c1 [DIHYDROCAFFEIC ACID] |
| 1400 | O=C(/C=C/c1ccc(O)c(O)c1)O[C@H](Cc1ccc(O)c(O)c1)C(=O)O [ROSMARINIC ACID] |
| 280 | O=c1cc(-c2ccc(O)c(O)c2)oc2cc(O[C@@H]3O[C@H](CO)[C@@H](O)[C@H](O)[C@H]3O)cc(O)c12 [GALUTEOLIN] |
